Converted amounts (≈) assume the structure as drawn.
Columns and labels:
[1] = tested on: Mus musculus; experiment: Anti-P388 Leukemia activity administered 150 mg/kg intraperitoneally, expressed as percent of the median survival time; format: functional; conditions: route intraperitoneal
In short: (§1)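 P388 leukemia-bearing mice given drug ip on days 1 and 5, with dose expressed per injection. T/C is the median survival time of treated mice as a percent of saline-treated controls. Long-term survivors are mice alive out of total on day 30, when the experiment ended.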

[2] = tested on: Mus musculus; experiment: Anti-P388 Leukemia activity administered 30 mg/kg intraperitoneally, expressed as percent of the median survival time; format: functional; conditions: route intraperitoneal; in short: as §1
[3] = tested on: HCT cell line; experiment: The inhibition concentration against etoposide resistant HCT/VP35 cell growth after 72 hours; format: functional, cell-based; conditions: Homo sapiens
In short: (§2)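 Panel of human colon lines (HCT-116, etoposide sensitive; HCT/VP35, acquired-resistant; MOSER, inherently resistant) and mouse melanoma B16-F10. Viability is read by crystal violet protein stain, or by XTT vital stain for some HCT/VP35 and HCT-116 runs. IC50 is the dose reducing cell growth by 50% after 72 h versus controls. Values are averages of at least two runs.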

[4] = Inhibitory selectivity against HCT/VP35 and HCT116 cell growth after 72 hours; format: functional, HCT-116
In short: (§3)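 Ratio of the HCT/VP35 IC50 to the HCT-116 IC50, as a measure of overcoming acquired etoposide resistance. The IC50 is the dose giving 50% growth reduction after 72 h versus controls, read by crystal violet or XTT stain. Values are averages of at least two runs.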

[5] = organism: Homo sapiens; experiment: The inhibition concentration of MOSER cell growth after 72 hours; format: functional; in short: as §2
[6] = tested on: B16-F10; experiment: The inhibition concentration of B16-F10 cell growth after 72 hours; format: functional, cell-based; conditions: Mus musculus, B16-F10, 72 h; in short: as §2
[7] = tested on: HCT-116; experiment: In vitro inhibitory concentration against etoposide sensitive HCT116 cell growth after 72 hours; format: functional, cell-based; conditions: Homo sapiens, HCT-116, 72 h; in short: as §2
[8] = tested on: Mus musculus; experiment: Percent median survival time (T/C) of mice when administered intraperitoneally at dose 20 mg/kg; format: functional; conditions: route intraperitoneal; in short: as §1
[9] = tested on: B16-F10; experiment: In vitro inhibitory concentration against B16-F10 cell growth after 72 hours; format: functional, cell-based; conditions: Mus musculus, B16-F10, 72 h; in short: as §2
[10] = tested on: Mus musculus; experiment: Percent median survival time (T/C) of mice when administered intraperitoneally at dose 40 mg/kg; format: functional; conditions: route intraperitoneal; in short: as §1
[11] = organism: Homo sapiens; experiment: In vitro inhibitory concentration against MOSER cell growth after 72 hours; format: functional; in short: as §2
[12] = tested on: HCT cell line; experiment: In vitro inhibitory concentration against etoposide resistant HCT/VP35 cell growth after 72 hours; format: functional, cell-based; conditions: Homo sapiens; in short: as §2
[13] = tested on: Mus musculus; experiment: Percent median survival time (T/C) of mice when administered intraperitoneally at dose 80 mg/kg; format: functional; conditions: route intraperitoneal; in short: as §1
[14] = tested on: Mus musculus; experiment: Maximum percent median survival time of mice when administered intraperitoneally at dose 60 mg/kg; format: functional; conditions: route intraperitoneal
[15] = tested on: Mus musculus; experiment: Number of long time survivors (mice alive/total) when administered intraperitoneally at dose 80 mg/kg when tested in 4 mice; format: functional; conditions: route intraperitoneal; in short: as §1
[16] = tested on: Mus musculus; experiment: Number of long time survivors (mice alive/total) when administered intraperitoneally at dose 60 mg/kg when tested in 4 mice; format: functional; conditions: route intraperitoneal; in short: as §1
[17] = tested on: Mus musculus; experiment: Anti-P388 Leukemia activity administered 50 mg/kg intraperitoneally, expressed as percent of the median survival time; format: functional; conditions: route intraperitoneal; in short: as §1
[18] = tested on: Mus musculus; experiment: Anti-P388 Leukemia activity administered 200 mg/kg intraperitoneally, expressed as percent of the median survival time; format: functional; conditions: route intraperitoneal; in short: as §1
[19] = Inhibitory selectivity against HCT/VP35 and HCT116 cell growth after 72 hr IC50 value for etoposide in the parenthesis; format: functional, HCT-116; in short: as §3
[20] = tested on: HCT-116; experiment: The inhibition concentration against etoposide sensitive HCT116 cell growth after 72 hours; format: functional, cell-based; conditions: Homo sapiens, HCT-116, 72 h; in short: as §2
[21] = tested on: Mus musculus; experiment: Percent median survival time (T/C) of mice when administered intraperitoneally at dose 120 mg/kg; format: functional; conditions: route intraperitoneal; in short: as §1

## COc1cc(OC)cc([C@@H]2c3cc4c(cc3[C@@H](O[C@@H]3O[C@@H]5CO[C@@H](C)O[C@H]5[C@H](O)[C@H]3O)[C@H]3COC(=O)[C@H]23)OCO4)c1
[1]
  T/C: 175
[2]
  T/C: 125
[3]
  IC50: 3.4 µg/mL (≈ 5.94 µM)
[4]
  Selectivity: 0.47
[5]
  IC50: 45.5 µg/mL (≈ 79.5 µM)
[6]
  IC50: 25 µg/mL (≈ 43.7 µM)

## COc1cc([C@@H]2c3cc4c(cc3[C@@H](O[C@@H]3O[C@@H]5CO[C@@H](C)O[C@H]5[C@H](O)[C@H]3O)[C@H]3COC(=O)[C@H]23)OCO4)ccc1O
[7]
  IC50: 15.4 µg/mL (≈ 27.6 µM)
[8]
  T/C: 190
[9]
  IC50: 20.1 µg/mL (≈ 36 µM)
[10]
  T/C: 245
[11]
  IC50: 46.5 µg/mL (≈ 83.3 µM)
[12]
  IC50: 5.4 µg/mL (≈ 9.67 µM)
[4]
  Selectivity: 12.3

## COC1=CC([C@@H]2c3cc4c(cc3[C@@H](O[C@@H]3O[C@@H]5CO[C@@H](C)O[C@H]5[C@H](O)[C@H]3O)[C@H]3COC(=O)[C@@H]32)OCO4)=CC(=O)C1=O
[13]
  T/C: >621
[10]
  T/C: 274
[14]
  Max T/C: >595
[15]
  LTS: 3
[16]
  LTS: 2

## C[C@@H]1OC[C@H]2O[C@@H](O[C@@H]3c4cc5c(cc4[C@@H](c4ccc(O)cc4)[C@H]4C(=O)OC[C@@H]43)OCO5)[C@H](O)[C@@H](O)[C@@H]2O1
[3]
  IC50: 85.1 µg/mL (≈ 161 µM)
[17]
  T/C: 145
[18]
  T/C: 175
[5]
  IC50: 42.9 µg/mL (≈ 81.2 µM)
[6]
  IC50: 43.4 µg/mL (≈ 82.1 µM)
[19]
  Selectivity: 1.4
[20]
  IC50: 62.7 µg/mL (≈ 119 µM)

## COc1cc([C@@H]2c3cc4c(cc3[C@@H](O[C@@H]3O[C@@H]5CO[C@@H](C)O[C@H]5[C@H](O)[C@H]3O)[C@H]3COC(=O)[C@H]23)OCO4)cc(OC)c1O [ETOPOSIDE]
[21]
  T/C: 447
